Experiments:
[1] = tested on: PC-3; assay: Growth inhibition of human PC3 cells assessed as cell growth at 10 uM after 48 hrs by sulforhodamine B assay; type: functional; details: PC-3, 48 h, read-out: Activity
Summary of the method: (§1)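 Single-dose NCI-60 screen: adherent cells in RPMI 1640 with 5% FBS were exposed to 10 µM for 48 h at 37 °C after a 24 h preincubation. They were fixed in situ with cold TCA (10% final), stained with 0.4% SRB in 1% acetic acid, solubilized in 10 mM Tris base, and read at 515 nm. Percent growth was taken relative to time-zero and control plates.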

[2] = tested on: UO-31; assay: Growth inhibition of human UO31 cells assessed as cell growth at 10 uM after 48 hrs by sulforhodamine B assay; type: functional; details: UO-31, 48 h, read-out: Activity
Summary of the method: (§2)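 Single-dose NCI-60 test at 10 µM. Cells were grown in RPMI 1640 with 5% FBS and 2 mM L-glutamine, preincubated 24 h, with T0 plates TCA-fixed. Exposure was 48 h at 37 °C, 5% CO2. Cells were fixed with cold TCA (final 10%, 4 °C, 60 min), stained with SRB and read at 515 nm. Percent growth was taken relative to T0 and untreated control; negative values denote cell kill.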

[3] = tested on: IGROV-1; assay: Growth inhibition of human IGROV1 cells assessed as cell growth at 10 uM after 48 hrs by sulforhodamine B assay; type: functional; details: IGROV-1, 48 h, read-out: Activity
Summary of the method: (§3)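 NCI-60 single-dose screen at 10 µM: cells in RPMI 1640 with 5% FBS, preincubated 24 h, then exposed 48 h at 37 °C. TCA fixation (16% final for suspension cells), SRB staining, absorbance 515 nm. Percent growth relative to time-zero and untreated control plates; negative values indicate cell kill.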

[4] = tested on: SK-MEL-2; assay: Growth inhibition of human SK-MEL-2 cells assessed as cell growth at 10 uM after 48 hrs by sulforhodamine B assay; type: functional; details: SK-MEL-2, 48 h, read-out: Activity; summary of the method: as §1
[5] = tested on: MDA-MB-435; assay: Growth inhibition of human MDA-MB-435 cells assessed as cell growth at 10 uM after 48 hrs by sulforhodamine B assay; type: functional; details: MDA-MB-435, 48 h, read-out: Activity; summary of the method: as §1
[6] = tested on: Malme-3M; assay: Growth inhibition of human MALME-3M cells assessed as cell growth at 10 uM after 48 hrs by sulforhodamine B assay; type: functional; details: read-out: Activity; summary of the method: as §1
[7] = tested on: SNB-19; assay: Growth inhibition of human SNB19 cells assessed as cell growth at 10 uM after 48 hrs by sulforhodamine B assay; type: functional; details: SNB-19, 48 h, read-out: Activity; summary of the method: as §2
[8] = tested on: SF-295; assay: Growth inhibition of human SF295 cells assessed as cell growth at 10 uM after 48 hrs by sulforhodamine B assay; type: functional; details: SF-295, 48 h, read-out: Activity; summary of the method: as §1
[9] = Growth inhibition of human HCC2998 cells assessed as cell growth at 10 uM after 48 hrs by sulforhodamine B assay; type: functional; details: HCC 2998, 48 h, read-out: Activity; summary of the method: as §3
[10] = tested on: COLO 205; assay: Growth inhibition of human COLO205 cells assessed as cell growth at 10 uM after 48 hrs by sulforhodamine B assay; type: functional; details: COLO 205, 48 h, read-out: Activity; summary of the method: as §3
[11] = tested on: NCI-H460; assay: Growth inhibition of human NCI-H460 cells assessed as cell growth at 10 uM after 48 hrs by sulforhodamine B assay; type: functional; details: NCI-H460, 48 h, read-out: Activity; summary of the method: as §1
[12] = tested on: NCI-H23; assay: Growth inhibition of human NCI-H23 cells assessed as cell growth at 10 uM after 48 hrs by sulforhodamine B assay; type: functional; details: NCI-H23, 48 h, read-out: Activity; summary of the method: as §1
[13] = tested on: SR; assay: Growth inhibition of human SR cells assessed as cell growth at 10 uM after 48 hrs by sulforhodamine B assay; type: functional; details: read-out: Activity
Summary of the method: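 Suspension line in RPMI 1640 with 5% FBS, single 10 µM dose for 48 h. Settled cells were fixed with TCA (final 16%), then SRB-stained and read at 515 nm. Percent growth was taken versus T0 and control; negative values denote cytotoxicity.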

[14] = tested on: RPMI-8226; assay: Growth inhibition of human RPMI8226 cells assessed as cell growth at 10 uM after 48 hrs by sulforhodamine B assay; type: functional; details: RPMI-8226, 48 h, read-out: Activity
Summary of the method: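 Single 10 µM dose applied to suspension cells in RPMI 1640 with 5% FBS and 2 mM L-glutamine for 48 h at 37 °C. Settled cells were fixed with 80% TCA (16% final), stained with SRB, and read at 515 nm. Percent growth was calculated against time-zero and untreated control optical densities.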

[15] = tested on: MDA-MB-231; assay: Antiproliferative activity against human MDA-MB-231 cells by MTT assay; type: functional, cell-based
Summary of the method: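 Cells plated at 8 × 10^3/well (MDA-MB-231) or 10^4/well (MCF7) in 96-well plates. Compounds fed in media with 5% FBS (MDA-MB-231) or 1% FBS (MCF7). MTT read-out of viable cells.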

[16] = tested on: A498; assay: Growth inhibition of human A498 cells assessed as cell growth at 10 uM after 48 hrs by sulforhodamine B assay; type: functional; details: A498, 48 h, read-out: Activity; summary of the method: as §3

SMILES | growth at 10 µM [1] [%] | growth at 10 µM [2] [%] | growth at 10 µM [3] [%] | growth at 10 µM [4] [%] | growth at 10 µM [5] [%] | growth at 10 µM [6] [%] | growth at 10 µM [7] [%] | growth at 10 µM [8] [%] | growth at 10 µM [9] [%] | growth at 10 µM [10] [%] | growth at 10 µM [11] [%] | growth at 10 µM [12] [%] | growth at 10 µM [13] [%] | growth at 10 µM [14] [%] | IC50 [15] [µM] | growth at 10 µM [16] [%]
CC(C)=CCC/C(C)=C/CC/C(C)=C/CC[C@]1(C)CCc2c3c(c(C)c(C)c2O1)OCN(CCCCCCCCCCO)C3 | 84.3 | 71.7 | 102 | 82.3 | 98.3 | 105 | 95.7 | 111 | 97.9 | 100 | 75.5 | 90.9 | 51.9 | 78.8 | 15.7 | –
CC(C)=CCC/C(C)=C/CC/C(C)=C/CC[C@]1(C)CCc2cc(O)c(C)c(C)c2O1 [GAMMA-TOCOTRIENOL] | 96.6 | 64.1 | 96.3 | 91.3 | 102 | 92.5 | 114 | 105 | 115 | 94.4 | 105 | 92.8 | 85.5 | 78 | 9.4 | –
CC(C)=CCC/C(C)=C/CC/C(C)=C/CC[C@]1(C)CCc2c(CNCCc3ccc(O)cc3)c(O)c(C)c(C)c2O1 | 79.5 | 70.8 | 78.5 | 117 | 81.3 | 110 | 99.8 | 105 | 57.7 | 106 | 92.3 | 91.5 | 18.5 | – | – | 104
CC(C)=CCC/C(C)=C/CC/C(C)=C/CC[C@]1(C)CCc2c3c(cc(C)c2O1)OCN(CCCCCCCCCCCCO)C3 | 58.5 | 51.7 | 72.5 | 15.3 | 71.5 | 106 | 92.7 | 93.3 | 68.7 | 71.2 | 48.2 | 77.3 | -19.6 | 15.8 | > 50 | –
CC(C)=CCC/C(C)=C/CC/C(C)=C/CC[C@]1(C)CCc2c3c(cc(C)c2O1)OCN(CCCCCCCCCCO)C3 | 88.7 | 61.9 | 80.1 | 86.4 | 101 | 101 | 98.9 | 114 | 98.5 | 79.3 | 91.6 | 90.8 | 3.3 | 63.2 | 12.4 | –
COc1ccc(CCNCc2c(O)c(C)c(C)c3c2CC[C@@](C)(CC/C=C(\C)CC/C=C(\C)CCC=C(C)C)O3)cc1OC | 82.7 | 69.5 | 71.5 | 113 | 57.5 | 120 | 89.6 | 102 | -25.9 | 5.95 | 73.4 | 84.9 | 7.87 | – | – | 107
CC(C)=CCC/C(C)=C/CC/C(C)=C/CC[C@]1(C)CCc2c3c(c(C)c(C)c2O1)OCN(CCCCCCCCCCCCO)C3 | 81.3 | 77.7 | 102 | 76.8 | 100 | 101 | 104 | 93.5 | 102 | 97.5 | 103 | 104 | 67.2 | 87 | > 50 | –
